Results: ChEMBL document CHEMBL4024754, “Development of Potent, Protease-Resistant Agonists of the Parathyroid Hormone Receptor with Broad β Residue Distribution” (J Med Chem, 2017)
Activity calls are given as the source filed them. The calls are words filed in the database; no cut-off is given here. Numbered stars: 1 amine (or outer) side, 2 acyl side, 3 side chain; on linkers, the order of the positions; unused ones are H or OH. Square brackets hold non-standard residues; d marks the D form. Peptide text beside a SMILES is read from it. * marks the point of attachment. NH(1S,2S-2-CONH2-cPent) = NC(=O)[C@H]1CCC[C@@H]1N*; ACPC(1S,2S) = N[C@H]1CCC[C@@H]1C(=O)*; X1 = O=C([C@H]1CCC[C@@H]1N[*:1])[*:2]; X2 = O=C([C@H]1CNC[C@@H]1N[*:1])[*:2]; Aib = CC(C)(N)C(=O)O

Experiments:
[1] = target: T1, Parathyroid hormone/parathyroid hormone-related peptide receptor (Homo sapiens) (UniProt Q03431); assay: Displacement of [125I]-PTH(1 to 34 residues) from R0 state of human PTHR1 expressed in African green monkey COS7 cell membranes incubated for >1 hr in presence of GTPgammaS by gamma radiation method
T1 sequence (whole entry): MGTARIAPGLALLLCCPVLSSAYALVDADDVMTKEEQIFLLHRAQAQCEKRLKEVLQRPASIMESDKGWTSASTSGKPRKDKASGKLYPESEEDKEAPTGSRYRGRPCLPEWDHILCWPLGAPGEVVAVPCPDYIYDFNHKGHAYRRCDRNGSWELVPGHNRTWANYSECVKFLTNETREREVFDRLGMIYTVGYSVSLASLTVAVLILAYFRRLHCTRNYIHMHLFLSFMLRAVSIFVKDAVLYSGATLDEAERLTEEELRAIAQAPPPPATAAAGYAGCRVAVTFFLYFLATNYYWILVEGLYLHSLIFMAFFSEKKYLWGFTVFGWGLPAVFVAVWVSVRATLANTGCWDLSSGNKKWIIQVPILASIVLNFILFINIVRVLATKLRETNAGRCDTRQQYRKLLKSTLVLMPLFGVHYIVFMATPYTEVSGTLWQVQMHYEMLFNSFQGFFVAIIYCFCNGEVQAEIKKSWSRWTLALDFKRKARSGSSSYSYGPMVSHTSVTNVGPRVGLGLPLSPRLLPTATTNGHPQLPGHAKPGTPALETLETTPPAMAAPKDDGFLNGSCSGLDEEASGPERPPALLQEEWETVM

[2] = target: T2, Parathyroid hormone/parathyroid hormone-related peptide receptor (Homo sapiens, UniProt Q03431); assay: Agonist activity at human PTH1 receptor expressed in human GP2.3 cells assessed as induction of cAMP after 12 to 20 mins by luciferase reporter gene assay; format: functional, cell-based; conditions: read-out: EC50
T2 sequence (Q03431 whole entry): T1 sequence (whole entry)

[3] = target: T1, Parathyroid hormone/parathyroid hormone-related peptide receptor (Homo sapiens); assay: Agonist activity at human PTH1 receptor expressed in human GP2.3 cells assessed as induction of cAMP after 12 to 20 mins by luciferase reporter gene assay relative to PTH(1 to 34 residues)-NH2; format: functional, cell-based
[4] = target: T1, Parathyroid hormone/parathyroid hormone-related peptide receptor (Homo sapiens); assay: Agonist activity at human PTH1 receptor expressed in human GP2.3 cells assessed as induction of cAMP at 0.1 to 100 nM preincubated with protease activity quenched SIF followed by compound transfer to GP2.3 cells by luciferase reporter gene assay; format: functional, cell-based
Outline: (§1)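 Control samples: simulated gastric fluid neutralized with 10× PBS, or intestinal fluid mixed with acetonitrile/TFA quench solution, before adding peptide. Gastric controls held up to 4 h. Then diluted and tested on luciferin-loaded GP2.3 cells at 100−0.1 nM final, alongside freshly prepared peptide.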

[5] = target: T1, Parathyroid hormone/parathyroid hormone-related peptide receptor (Homo sapiens); assay: Agonist activity at human PTH1 receptor expressed in human GP2.3 cells assessed as induction of cAMP at 0.1 to 100 nM preincubated with protease activity quenched SGF up to 4 hrs followed by compound transfer to GP2.3 cells by luciferase reporter gene assay; format: functional, cell-based; outline: as §1
[6] = Stability in simulated gastric fluid assessed as pig pepsin-mediated proteolysis at 40 uM after 5 secs by RP-HPLC analysis; format: ADME, Sus scrofa; conditions: isolated protein, 5 s
Outline: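 Proteolysis quenched by transfer into 10× PBS, pH 7.4, giving 40 μM peptide. Analysed by analytical C18 RP-HPLC, 10–60% acetonitrile/0.1% TFA over 50 min. Intact peptide quantified by integrating its peak. Duplicate reactions run concurrently, standard deviation.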

[7] = target: T1, Parathyroid hormone/parathyroid hormone-related peptide receptor (Homo sapiens); assay: Agonist activity at human PTH1 receptor expressed in human GP2.3 cells assessed as induction of cAMP at 0.1 to 100 nM preincubated with SGF for 5 secs followed by compound transfer to GP2.3 cells by luciferase reporter gene assay; format: functional, cell-based
Outline: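 Quenched at set times with 10× PBS, diluted into CO2-independent medium, serially 1:10, then added to confluent GP2.3 cells (HEK293, hPTHR1 plus Glosensor cAMP reporter) preloaded 30 min with 0.5 mM D-luciferin. Final 100–0.1 nM. Luminescence read; two technical replicates; variable-slope sigmoidal fit.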

Blood = assay: Drug level in CD1 mouse blood at 20 nmol/kg, sc measured up to 2 hrs; format: ADME, organism-based; conditions: in vivo
Outline: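 Female CD1 mice, n = 5, 20 nmol/kg subcutaneously in citrate/NaCl/Tween-80 vehicle, pH 5.0. 2 μL serum from timed bleeds, mixed with CO2-independent medium, added to GP2.3 cells. Luminescence converted to peptide concentration via a standard curve.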

Mus musculus [8] = assay: In vivo induction of excessive bloodstream calcium concentration in CD1 mouse at 20 nmol/kg, sc up to 2 hrs by Ca2+/pH analyzer; format: organism-based
Outline: (§2)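 Female CD1 mice (9−12 weeks), n = 5, given 20 nmol/kg subcutaneously in 10 mM citrate/150 mM NaCl/0.05% Tween-80, pH 5.0. Tail vein blood taken before and at times after dosing. Ca2+ measured by Ca2+/pH analyzer. One-way ANOVA with Dunnett's test vs vehicle. Mean ± SEM.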

Mus musculus [9] = assay: In vivo induction of excessive bloodstream calcium concentration in CD1 mouse at 20 nmol/kg, sc after 2 hrs by Ca2+/pH analyzer; format: organism-based; outline: as §2

Structure (SMILES) | inhibition [1] | EC50 [2] | fold change (FC) [3] | Activity [4] | Activity [5] | Stability [6] | Activity [7] | Drug uptake (Blood) | Activity (Mus musculus [8]) | Activity (Mus musculus [9])
CC[C@H](C)[C@H](NC(=O)[C@H]1CCC[C@@H]1NC(=O)[C@H](CCCCN)NC(=O)CNC(=O)[C@H](CCCCN)NC(=O)[C@H](CC(=O)O)NC(=O)[C@H](Cc1cnc[nH]1)NC(=O)[C@H](CC(C)C)NC(=O)[C@H]1CCC[C@@H]1NC(=O)[C@H](CCC(N)=O)NC(=O)[C@H]1CCC[C@@H]1NC(=O)[C@H](CCC(=O)O)NC(=O)[C@H](CO)NC(=O)[C@@H](NC(=O)[C@H]1CCC[C@@H]1N)C(C)C)C(=O)N[C@@H](CCC(N)=O)C(=O)N[C@@H](CC(=O)O)C(=O)N[C@H]1CCC[C@@H]1C(=O)N[C@@H](CCCNC(=N)N)C(=O)N[C@@H](CCCNC(=N)N)C(=O)N[C@@H](CCCNC(=N)N)C(=O)N[C@H]1CNC[C@@H]1C(=O)N[C@@H](CC(C)C)C(=O)N[C@@H](CC(C)C)C(=O)N[C@@H](CCC(=O)O)C(=O)N[C@H]1CNC[C@@H]1C(=O)N[C@@H](CC(C)C)C(=O)N[C@@H](CC(C)C)C(=O)NC(C)(C)C(=O)N[C@H]1CCC[C@@H]1C(=O)N[C@@H](CC(C)C)C(=O)N[C@@H](Cc1cnc[nH]1)C(=O)N[C@H](C(=O)N[C@H]1CCC[C@@H]1C(N)=O)[C@@H](C)O ({ACPC(1S,2S)}-VSE[X1]Q[X1]LHDKGK[X1]IQD[X1]RRR[X2]LLE[X2]LL[Aib][X1]LHT-{NH(1S,2S-2-CONH2-cPent)}) | Active | 0.36 nM | 5.3 |  |  |  |  |  |  | 
CC[C@H](C)[C@H](NC(=O)[C@H](CC(C)C)NC(=O)[C@H]1CNC[C@@H]1NC(=O)[C@H](Cc1cnc[nH]1)NC(=O)[C@H](CC(C)C)NC(=O)[C@H](Cc1ccccc1)NC(=O)[C@H]1CNC[C@@H]1NC(=O)[C@H](CCCNC(=N)N)NC(=O)[C@H](CCCNC(=N)N)NC(=O)[C@H](CCCNC(=N)N)NC(=O)[C@H]1CCC[C@@H]1NC(=O)[C@H](CC(=O)O)NC(=O)[C@H](CCC(N)=O)NC(=O)[C@@H](NC(=O)[C@H]1CCC[C@@H]1NC(=O)[C@H](CCCCN)NC(=O)CNC(=O)[C@H](CCCCN)NC(=O)[C@H](CC(=O)O)NC(=O)[C@H](Cc1cnc[nH]1)NC(=O)[C@H](CC(C)C)NC(=O)[C@H]1CCC[C@@H]1NC(=O)[C@H](CCC(N)=O)NC(=O)[C@H]1CCC[C@@H]1NC(=O)[C@H](CCC(=O)O)NC(=O)[C@H](CO)NC(=O)[C@@H](NC(=O)[C@H]1CCC[C@@H]1N)C(C)C)[C@@H](C)CC)C(=O)N[C@@H](C)C(=O)N[C@H]1CCC[C@@H]1C(=O)N[C@H](C(=O)N[C@@H](Cc1cnc[nH]1)C(=O)N[C@H](C(=O)N[C@H]1CCC[C@@H]1C(N)=O)[C@@H](C)O)[C@@H](C)CC ({ACPC(1S,2S)}-VSE[X1]Q[X1]LHDKGK[X1]IQD[X1]RRR[X2]FLH[X2]LIA[X1]IHT-{NH(1S,2S-2-CONH2-cPent)}) | Active | 0.51 nM | 7.4 |  |  |  |  |  |  | 
CC[C@H](C)[C@H](NC(=O)[C@H](CCC(=O)O)NC(=O)[C@H](CO)NC(=O)[C@@H](NC(=O)[C@H]1CCC[C@@H]1N)C(C)C)C(=O)N[C@@H](CCC(N)=O)C(=O)N[C@H]1CCC[C@@H]1C(=O)N[C@@H](CCSC)C(=O)N[C@@H](Cc1cnc[nH]1)C(=O)N[C@@H](CC(N)=O)C(=O)N[C@@H](CC(C)C)C(=O)NCC(=O)N[C@@H](CCCCN)C(=O)N[C@H]1CCC[C@@H]1C(=O)N[C@@H](CC(C)C)C(=O)N[C@@H](CC(N)=O)C(=O)N[C@@H](CO)C(=O)N[C@H]1CCC[C@@H]1C(=O)N[C@@H](CCC(=O)O)C(=O)N[C@@H](CCCNC(=N)N)C(=O)N[C@H](C(=O)N[C@H]1CNC[C@@H]1C(=O)N[C@@H](Cc1c[nH]c2ccccc12)C(=O)N[C@@H](CC(C)C)C(=O)N[C@@H](CCCNC(=N)N)C(=O)N[C@H]1CNC[C@@H]1C(=O)N[C@@H](CCCCN)C(=O)N[C@@H](CC(C)C)C(=O)N[C@@H](CCC(N)=O)C(=O)N[C@H]1CCC[C@@H]1C(=O)N[C@H](C(=O)N[C@@H](Cc1cnc[nH]1)C(=O)N[C@@H](CC(N)=O)C(=O)N[C@H]1CCC[C@@H]1C(N)=O)C(C)C)C(C)C ({ACPC(1S,2S)}-VSEIQ[X1]MHNLGK[X1]LNS[X1]ERV[X2]WLR[X2]KLQ[X1]VHN-{NH(1S,2S-2-CONH2-cPent)}) |  |  | 8.7 | Active | Active |  |  |  |  | 
CC[C@H](C)[C@H](NC(=O)[C@H](CCC(=O)O)NC(=O)[C@H](CO)NC(=O)[C@@H](NC(=O)[C@@H](N)CO)C(C)C)C(=O)N[C@@H](CCC(N)=O)C(=O)N[C@@H](CC(C)C)C(=O)N[C@@H](CCSC)C(=O)N[C@@H](Cc1cnc[nH]1)C(=O)N[C@@H](CC(N)=O)C(=O)N[C@@H](CC(C)C)C(=O)NCC(=O)N[C@@H](CCCCN)C(=O)N[C@H](CC(=O)N[C@@H](CC(C)C)C(=O)N[C@@H](CC(N)=O)C(=O)N[C@@H](CO)C(=O)N[C@@H](CCSC)CC(=O)N[C@@H](CCC(=O)O)C(=O)N[C@@H](CCCNC(=N)N)C(=O)N[C@H](C(=O)N[C@@H](CCC(=O)O)CC(=O)N[C@@H](Cc1c[nH]c2ccccc12)C(=O)N[C@@H](CC(C)C)C(=O)N[C@@H](CCCNC(=N)N)C(=O)N[C@@H](CCCCN)CC(=O)N[C@@H](CCCCN)C(=O)N[C@@H](CC(C)C)C(=O)N[C@@H](CCC(N)=O)C(=O)N[C@@H](CC(=O)O)CC(=O)N[C@H](C(=O)N[C@@H](Cc1cnc[nH]1)C(=O)N[C@@H](CC(N)=O)C(=O)N[C@H](CC(N)=O)Cc1ccccc1)C(C)C)C(C)C)Cc1c[nH]c2ccccc12 |  |  | 2.1 | Active | Active | Unstable | inactive |  |  | 
CC[C@H](C)[C@H](NC(=O)[C@H](CCC(=O)O)NC(=O)[C@H](CO)NC(=O)[C@@H](NC(=O)[C@@H](N)CO)C(C)C)C(=O)N[C@@H](CCC(N)=O)C(=O)N[C@@H](CC(C)C)C(=O)N[C@@H](CCSC)C(=O)N[C@@H](Cc1cnc[nH]1)C(=O)N[C@@H](CC(N)=O)C(=O)N[C@@H](CC(C)C)C(=O)NCC(=O)N[C@@H](CCCCN)C(=O)N[C@H]1CCC[C@@H]1C(=O)N[C@@H](CC(C)C)C(=O)N[C@@H](CC(N)=O)C(=O)N[C@@H](CO)C(=O)N[C@H]1CCC[C@@H]1C(=O)N[C@@H](CCC(=O)O)C(=O)N[C@@H](CCCNC(=N)N)C(=O)N[C@H](C(=O)N[C@H]1CNC[C@@H]1C(=O)N[C@@H](Cc1c[nH]c2ccccc12)C(=O)N[C@@H](CC(C)C)C(=O)N[C@@H](CCCNC(=N)N)C(=O)N[C@H]1CNC[C@@H]1C(=O)N[C@@H](CCCCN)C(=O)N[C@@H](CC(C)C)C(=O)N[C@@H](CCC(N)=O)C(=O)N[C@H]1CCC[C@@H]1C(=O)N[C@H](C(=O)N[C@@H](Cc1cnc[nH]1)C(=O)N[C@@H](CC(N)=O)C(=O)N[C@H]1CCC[C@@H]1C(N)=O)C(C)C)C(C)C (H-SVSEIQLMHNLGK[X1]LNS[X1]ERV[X2]WLR[X2]KLQ[X1]VHN-{NH(1S,2S-2-CONH2-cPent)}) | Active |  | 3.2 |  |  |  |  | Active | Toxic | Non-Toxic
